Assay outcomes from PubChem.
Many of the other results were omitted from the sample, so hits are more common in it than they were.
A1 apoptosis 2: blocks A1, raising caspase activity. AID 2465. caspase activation, % (no concentration beside the values). MEF A1-2A-BIM cells, caspase-Glo luminescence, 3 h; percent of clofoctol response, DMSO zero. 24,000 tested, under 10 active; in the data active = caspase activation above about 5.9%
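system = A1-2A-BIM-expressing MEF cells | quantity = 2500 MEF cells/well | dosing = 50 nL compound per well, pinned | schedule = overnight cell settling, then 3 h compound exposure, 37 °C | signal = luminescence from DEVD-luciferin Caspase-Glo reagent, 1:1 in 50 mM HEPES, 1 h RT | read-out = Caspase-3/7 activation, seen as rise in luminescence signal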
T cruzi intra: inhibitors of intracellular Trypanosoma cruzi; 22,000 compounds, 4.9% hits; intracellular Trypanosoma cruzi in host cells, plate reader; activity score (inhibition), % at 5.01 µM; in the data active = activity score above about 55%;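 note: parasites and compound incubated about four days before reading; 0% = median of neutral control wells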
INS-1E rescue: INS-1E beta cell protection from cytokine death. protection from cytokine-induced ATP loss, % at 10 µM. AID 488910. 20,000 compounds, 0.1% hits. INS-1E cytokine-induced death, ATP luminescence, 48 h; normalised: neutral wells 0, positive control 100;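 active = mean replicate protection from cytokine-induced ATP loss at least 50% and at least 75% of replicates each reaching 50%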
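assay system = INS-1E rat insulinoma cells | amount = 8000 cells per well | medium = phenol-red-free RPMI with 5% fetal bovine serum | doses = one compound concentration, pin transfer | timing = 48 h cytokine plus compound treatment, 10 min reagent incubation | also added = IL-1β, TNF-α and IFN-γ cytokine mix | signal = CellTiter-Glo luminescence measuring cellular ATP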
* hit, by the source's call; / = no result shown.

SMILES	A1 apoptosis 2	T cruzi intra	INS-1E rescue
C[C@@H]1CCCCO[C@@H](CN(C)Cc2ccc(C(=O)Nc3ccccc3N)cc2)[C@@H](C)CN([C@H](C)CO)C(=O)c2cc(NS(=O)(=O)c3cccs3)ccc2O1	/	62.0*	-9.4
Cc1noc(C)c1S(=O)(=O)Nc1ccc2c(c1)C(=O)N([C@@H](C)CO)C[C@@H](C)[C@H](CN(C)Cc1ccc3c(c1)OCO3)O2	/	1.2	0.3
C[C@H](CO)N1C[C@H](C)[C@@H](CN(C)Cc2ccc(Cl)c(Cl)c2)Oc2ccc(NC(=O)Cc3cn(C)c4ccccc34)cc2C1=O	-0.5	-4.0	-8.7
Cc1noc(C)c1S(=O)(=O)Nc1ccc2c(c1)C(=O)N([C@@H](C)CO)C[C@H](C)[C@@H](CN(C)Cc1ccc(-c3ccccc3)cc1)O2	/	40.9	-18.6
C[C@@H]1CN([C@@H](C)CO)C(=O)Cc2cc(NS(=O)(=O)c3ccccc3)ccc2O[C@@H]1CN(C)S(=O)(=O)c1ccc(Cl)cc1	0.3	67.0*	-6.4
C[C@H](CO)N1C[C@H](C)[C@@H](CN(C)Cc2ccc(Oc3ccccc3)cc2)Oc2c(NC(=O)Nc3ccccc3)cccc2C1=O	-0.9	77.8*	-46.4
C[C@H]1CN([C@@H](C)CO)C(=O)Cc2cc(NS(=O)(=O)c3ccc(Cl)cc3)ccc2O[C@H]1CN(C)Cc1ccc(Cl)c(Cl)c1	-0.9	29.5	-24.5
C[C@H]1CN([C@@H](C)CO)C(=O)c2cccc(NS(=O)(=O)c3ccc(F)cc3)c2O[C@H]1CN(C)S(=O)(=O)c1ccc(F)cc1	/	6.5	-2.7
COc1ccc(CN2C(C)Cc3cc(OC)c(OC)cc3C2C)cc1 (centres undefined)	1.0	/	/
C[C@H]1CN([C@@H](C)CO)C(=O)c2cccc(NC(=O)c3cnccn3)c2O[C@@H]1CN(C)S(=O)(=O)c1ccccc1	/	-10.5	8.4
Cc1noc(C)c1S(=O)(=O)N(C)C[C@@H]1Oc2ccc(NC(=O)Nc3ccccc3)cc2CC(=O)N([C@H](C)CO)C[C@H]1C	-0.9	-2.1	2.6
CC(=O)n1cc([C@@H]2C=C(C(=O)N3CCN(Cc4ccccc4)CC3)O[C@H](OCCCCO)C2)c2ccccc21	0.7	/	/
C[C@H](CO)N1C[C@H](C)[C@H](CN(C)Cc2cccc(C(F)(F)F)c2)Oc2ncc(-c3ccccc3)cc2C1=O	/	42.5	/
C[C@H](CO)N1C[C@H](C)[C@@H](CN(C)CC2CC2)Oc2c(NC(=O)c3nc4ccccc4s3)cccc2C1=O	-0.1	27.1	-17.7
O=C(N/N=C/c1ccncc1Br)c1ccccc1O	-11.2	0.6	-36.5
Cc1ccc(S(=O)(=O)Nc2cccc3c2O[C@@H](CN(C)S(=O)(=O)c2ccc(Cl)cc2)[C@@H](C)CN([C@H](C)CO)C3=O)cc1	/	58.0*	-22.1
C[C@@H]1CN([C@H](C)CO)C(=O)c2cccc(NS(=O)(=O)c3ccc(F)cc3)c2O[C@H]1CN(C)Cc1ccc(C(=O)Nc2ccccc2N)cc1	0.7	40.7	5.1
C[C@@H]1CN([C@@H](C)CO)C(=O)c2cc(NS(=O)(=O)c3ccc(F)cc3)ccc2O[C@H]1CN(C)S(=O)(=O)c1cccs1	/	-2.5	/
C[C@@H]1CN([C@H](C)CO)C(=O)c2cccc(NS(=O)(=O)c3ccc(F)cc3)c2O[C@@H]1CN(C)Cc1ccc(C(=O)Nc2ccccc2N)cc1	-1.0	60.2*	27.1
COc1ccc(S(=O)(=O)N(C)C[C@H]2Oc3ccc(NC(=O)NC(C)C)cc3C(=O)N([C@@H](C)CO)C[C@H]2C)cc1	/	12.7	10.1
C[C@@H]1CN([C@@H](C)CO)C(=O)c2cccc(NC(=O)C3CC3)c2O[C@@H]1CN(C)Cc1ccc(C(=O)Nc2ccccc2N)cc1	/	25.9	58.6*
C[C@@H]1CN([C@H](C)CO)C(=O)c2cc(NC(=O)Nc3ccc(C(F)(F)F)cc3)ccc2O[C@@H](C)CCCCO[C@H]1CN(C)Cc1ccc(C(F)(F)F)cc1	0.6	/	/
C[C@@H]1CN([C@H](C)CO)C(=O)Cc2cc(NC(=O)Cc3cn(C)c4ccccc34)ccc2O[C@@H]1CN(C)Cc1ccc(Cl)c(Cl)c1	0.8	68.6*	-39.5
C[C@@H]1CN([C@H](C)CO)C(=O)c2cccc(NC(=O)NC3CCCCC3)c2O[C@H]1CN(C)Cc1ccccc1	-1.6	23.3	7.7
C[C@H](CO)N1C[C@H](C)[C@H](CN(C)Cc2ccncc2)Oc2c(NC(=O)c3nc4ccccc4s3)cccc2C1=O	/	11.5	0.5
SMILES	A1 apoptosis 2	T cruzi intra	INS-1E rescue
CC(C)NC(=O)Nc1ccc2c(c1)C(=O)N([C@@H](C)CO)C[C@@H](C)[C@@H](CN(C)S(=O)(=O)c1cccs1)OCCCC[C@H](C)O2	-0.1	/	/
C[C@@H]1CN([C@H](C)CO)C(=O)c2cc(NS(=O)(=O)c3ccccc3)ccc2O[C@H]1CN(C)C(=O)Nc1ccc(C(F)(F)F)cc1	1.3	3.9	-4.1
C[C@H](CO)N1C[C@H](C)[C@H](CN(C)Cc2ccc(Oc3ccccc3)cc2)Oc2ccc(N(C)C)cc2CC1=O	/	34.4	-16.0
C[C@H]1CN([C@@H](C)CO)C(=O)c2cccc(NC(=O)c3ccncc3)c2O[C@@H]1CN(C)Cc1ccncc1	/	-17.4	5.0
Cc1noc(C)c1S(=O)(=O)Nc1ccc2c(c1)C(=O)N([C@H](C)CO)C[C@H](C)[C@H](CN(C)CC1CC1)OCCCC[C@H](C)O2	1.6	/	/
Cc1noc(C)c1S(=O)(=O)Nc1ccc2c(c1)CC(=O)N([C@H](C)CO)C[C@@H](C)[C@H](CN(C)Cc1ccc(Cl)c(Cl)c1)O2	-0.1	63.0*	-20.1
C[C@@H]1CN([C@H](C)CO)C(=O)Cc2cc(NS(=O)(=O)c3ccc(Cl)cc3)ccc2O[C@@H]1CN(C)S(=O)(=O)c1ccccc1	-0.6	59.1*	-0.3
C[C@H]1CN([C@@H](C)CO)C(=O)c2cc(NC(=O)Cc3cn(C)c4ccccc34)ccc2O[C@H]1CN(C)S(=O)(=O)c1ccc(Cl)cc1	1.0	66.8*	0.8
C[C@H](CO)N1C[C@H](C)[C@H](CN(C)S(=O)(=O)c2ccc(C#N)cc2)Oc2ncc(-c3cccc(C(F)(F)F)c3)cc2C1=O	0.3	9.7	/
C[C@@H]1CCCCO[C@H](CN(C)Cc2ccc(C(=O)Nc3ccccc3N)cc2)[C@@H](C)CN([C@H](C)CO)C(=O)c2cc(NS(=O)(=O)c3cccs3)ccc2O1	0.2	28.8	9.7
COc1ccc(CN(C)C[C@H]2Oc3ccc(NS(=O)(=O)c4ccc(OC)cc4)cc3CC(=O)N([C@H](C)CO)C[C@H]2C)cc1	-0.3	63.6*	2.6
C[C@@H]1CN([C@@H](C)CO)C(=O)c2cccc(NC(=O)c3nc4ccccc4s3)c2O[C@H]1CN(C)CC1CC1	-0.3	-20.4	-20.3
C[C@@H]1CN([C@H](C)CO)C(=O)Cc2cc(NC(=O)Nc3ccccc3)ccc2O[C@@H]1CN(C)Cc1ccc(Oc2ccccc2)cc1	1.8	72.1*	-69.1
CC(C)NC(=O)Nc1cccc2c1O[C@@H](CN(C)S(=O)(=O)c1ccc(F)cc1)[C@H](C)CN([C@H](C)CO)C2=O	0.1	-6.0	10.0
COc1ccc(C#Cc2cnc3c(c2)C(=O)N([C@H](C)CO)C[C@H](C)[C@H](CN(C)C)O3)cc1OC	0.0	82.8*	/
Cc1noc(C)c1S(=O)(=O)N(C)C[C@@H]1OCCCC[C@H](C)Oc2ccc(NS(=O)(=O)c3cccs3)cc2C(=O)N([C@H](C)CO)C[C@H]1C	0.2	/	/
C[C@@H]1CN([C@H](C)CO)C(=O)Cc2cc(NC(=O)Nc3ccc(F)cc3)ccc2O[C@H]1CN(C)Cc1ccc2c(c1)OCO2	0.1	6.6	-2.2
